Measurements as given in paper PMC7458062 (ACS Infectious Diseases, 2020).

What was measured:
[1] = tested on: P. aeruginosa 18SH strain, blaPDC; type: cell-based; settings: Pseudomonas aeruginosa, read-out: MIC of CAZ, P. aer. 18SH blaPDC
Outline: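 CLSI broth microdilution in Mueller-Hinton broth, with inoculum at 6 × 10^4 cfu/mL final. Ceftazidime was tested from 128 to 0.06 μg/mL, with test compound held constant at 4 μg/mL. Plates were incubated overnight at 37 °C and MICs were recorded the next day.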

E. coli DH10B blaCTX-M-9 = type: cell-based; settings: Escherichia coli, read-out: MIC of FEP, E. coli, DH10B blaCTX-M-9

Row | MIC [1] [µg/mL] | Structure (SMILES) | MIC (E. coli DH10B blaCTX-M-9) [µg/mL]
1 | 64 | CC(C)(O/N=C(\C(=O)N[C@@H]1C(=O)N2C(C(=O)[O-])=C(C[n+]3ccccc3)CS[C@H]12)c1csc(N)n1)C(=O)O [CAZ, ceftazidime] | 
2 |  | CO/N=C(\C(=O)N[C@@H]1C(=O)N2C(C(=O)[O-])=C(C[N+]3(C)CCCC3)CS[C@H]12)c1csc(N)n1 [FEP, cefepime] | 8
